From ChEMBL document CHEMBL1123849, “Synthesis and binding affinities of analogues of cholecystokinin-(30-33) as probes for central nervous system cholecystokinin receptors” (J Med Chem, 1987)
Square brackets hold non-standard residues; d marks the D form. Peptide text beside a SMILES is read from it. * marks the point of attachment. sY = N[C@@H](Cc1ccc(OS(=O)(=O)O)cc1)C(=O)O; Boc = CC(C)(C)OC(=O)*

Molecular target: T1, Cholecystokinin receptor (Mus musculus, UniProt O08786+P56481)
T1 sequence (O08786 whole entry): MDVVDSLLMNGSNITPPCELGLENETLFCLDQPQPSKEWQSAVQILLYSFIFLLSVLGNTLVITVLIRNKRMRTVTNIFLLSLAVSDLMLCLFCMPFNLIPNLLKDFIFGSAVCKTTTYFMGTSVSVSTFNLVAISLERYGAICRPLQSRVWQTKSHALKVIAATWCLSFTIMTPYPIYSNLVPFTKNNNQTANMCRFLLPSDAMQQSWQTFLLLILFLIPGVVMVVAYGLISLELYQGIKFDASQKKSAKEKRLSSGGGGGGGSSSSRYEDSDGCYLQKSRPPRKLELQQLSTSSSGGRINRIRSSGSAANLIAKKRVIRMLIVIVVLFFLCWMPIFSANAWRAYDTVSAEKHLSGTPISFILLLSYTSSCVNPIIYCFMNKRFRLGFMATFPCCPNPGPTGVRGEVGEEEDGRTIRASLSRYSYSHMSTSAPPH
T1 sequence (P56481 whole entry): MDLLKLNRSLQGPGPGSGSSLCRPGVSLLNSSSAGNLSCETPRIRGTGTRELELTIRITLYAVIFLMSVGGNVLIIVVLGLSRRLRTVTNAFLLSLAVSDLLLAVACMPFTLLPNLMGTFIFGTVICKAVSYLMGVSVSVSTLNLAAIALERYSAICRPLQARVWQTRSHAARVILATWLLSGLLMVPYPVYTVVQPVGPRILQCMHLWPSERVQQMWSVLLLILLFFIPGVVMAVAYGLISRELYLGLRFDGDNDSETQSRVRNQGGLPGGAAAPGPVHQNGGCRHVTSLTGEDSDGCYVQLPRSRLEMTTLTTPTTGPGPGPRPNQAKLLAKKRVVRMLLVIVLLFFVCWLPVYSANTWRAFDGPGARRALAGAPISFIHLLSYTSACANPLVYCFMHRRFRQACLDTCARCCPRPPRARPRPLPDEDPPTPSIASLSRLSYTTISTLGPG
Assay: Displacement of [3H]pentagastrin from Cholecystokinin receptor of mouse cerebral cortex
Type: tissue-based
Method in brief: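 Radioligand was [3H]-Boc-β-alanyl-CCK-30-33 (pentagastrin), displaced from central CCK receptors in homogenized mouse cerebral cortex.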

SMILES | Ki [nM]
CC(C)(C)OC(=O)N[C@@H](Cc1c[nH]c2ccccc12)C(=O)NCCC(=O)NC(Cc1ccccc1)C(N)=O (stereo partly specified) | 45000
CSCC[C@H](NC(=O)[C@H](Cc1c[nH]c2ccccc12)NC(=O)OC(C)(C)C)C(=O)N[C@@H](CC(=O)O)C(=O)N[C@@H](Cc1ccccc1)C(N)=O | 1.8
CC(C)(C)OC(=O)N[C@@H](Cc1c[nH]c2ccccc12)C(=O)NCC(=O)N[C@@H](Cc1ccccc1)C(N)=O (Boc-Trp-Gly-Phe-NH2) | 11000
CC(C)(C)OC(=O)N[C@@H](Cc1c[nH]c2ccccc12)C(=O)NCC(=O)N[C@@H](CC(=O)O)C(=O)N[C@@H](Cc1ccccc1)C(N)=O (Boc-WGDF-NH2) | 1600
CSCC[C@H](NC(=O)[C@H](Cc1c[nH]c2ccccc12)NC(=O)OC(C)(C)C)C(=O)NCC(=O)N[C@@H](Cc1ccccc1)C(N)=O (Boc-WMGF-NH2) | 24000
CSCC[C@H](N)C(=O)N[C@@H](CC(=O)O)C(=O)N[C@@H](Cc1ccccc1)C(N)=O (H-Met-Asp-Phe-NH2) | 100000
CSCC[C@H](NC(=O)[C@H](Cc1c[nH]c2ccccc12)NC(=O)CNC(=O)[C@H](CCSC)NC(=O)[C@@H](N)Cc1ccc(OS(=O)(=O)O)cc1)C(=O)N[C@@H](CC(=O)O)C(=O)N[C@@H](Cc1ccccc1)C(N)=O (H-[sY]MGWMDF-NH2) | 2
CSCC[C@H](NC(=O)[C@H](Cc1ccc(OS(=O)(=O)O)cc1)NC(=O)[C@@H](N)CC(=O)O)C(=O)NCC(=O)N[C@@H](Cc1c[nH]c2ccccc12)C(=O)N[C@@H](CCSC)C(=O)N[C@@H](CC(=O)O)C(=O)N[C@@H](Cc1ccccc1)C(N)=O (stereo in doubt; 1) [SINCALIDE] | 3
CSCC[C@H](NC(=O)[C@H](Cc1ccc(OS(=O)(=O)O)cc1)NC(=O)[C@@H](N)CC(=O)O)C(=O)NCC(=O)N[C@@H](Cc1c[nH]c2ccccc12)C(=O)N[C@@H](CCSC)C(=O)N[C@@H](CC(=O)O)C(=O)N[C@@H](Cc1ccccc1)C(N)=O (stereo in doubt; 2) [SINCALIDE] | 180
CSCC[C@H](NC(=O)[C@H](Cc1c[nH]c2ccccc12)NC(=O)CCNC(=O)OC(C)(C)C)C(=O)N[C@@H](CC(=O)O)C(=O)N[C@@H](Cc1ccccc1)C(N)=O [PENTAGASTRIN] | 0.6
CSCC[C@H](NC(=O)[C@@H](N)Cc1c[nH]c2ccccc12)C(=O)N[C@@H](CC(=O)O)C(=O)N[C@@H](Cc1ccccc1)C(N)=O [TETRAGASTRIN] | 3
